Among the data in PubChem BioAssay AID624015 (Broad Institute, 2012) are AC50 values, retold here.

Structures are written as SMILES.

The AC50 is the concentration at which the activity in the assay is half-maximal.

The target in this assay is Scavenger receptor class B member 1 (Mus musculus) (UniProt Q61009). In words: SR-BI C384S cholesterol efflux blockers – cell-based, ldlA CHO C384S mutant, [3H]cholesterol, powder samples, set 2, mechanism study for SR-BI HDL uptake inhibitor project, dose response (AID 624015). Particulars: [3H]cholesterol efflux to HDL. The method in brief: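 Assay system: ldlA CHO cells expressing Cys384S-mutant SR-BI, radiolabel-loaded. Incubation: 1 h compound pre-incubation, then 2 h HDL efflux, 37 °C. Buffer or medium: HEPES pH 7.4 buffered medium, FAF-BSA equilibrated. Detection: scintillation counting, medium and cell lysate.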
Chain of Scavenger receptor class B member 1 (Mus musculus) (Q61009 whole entry, looked up): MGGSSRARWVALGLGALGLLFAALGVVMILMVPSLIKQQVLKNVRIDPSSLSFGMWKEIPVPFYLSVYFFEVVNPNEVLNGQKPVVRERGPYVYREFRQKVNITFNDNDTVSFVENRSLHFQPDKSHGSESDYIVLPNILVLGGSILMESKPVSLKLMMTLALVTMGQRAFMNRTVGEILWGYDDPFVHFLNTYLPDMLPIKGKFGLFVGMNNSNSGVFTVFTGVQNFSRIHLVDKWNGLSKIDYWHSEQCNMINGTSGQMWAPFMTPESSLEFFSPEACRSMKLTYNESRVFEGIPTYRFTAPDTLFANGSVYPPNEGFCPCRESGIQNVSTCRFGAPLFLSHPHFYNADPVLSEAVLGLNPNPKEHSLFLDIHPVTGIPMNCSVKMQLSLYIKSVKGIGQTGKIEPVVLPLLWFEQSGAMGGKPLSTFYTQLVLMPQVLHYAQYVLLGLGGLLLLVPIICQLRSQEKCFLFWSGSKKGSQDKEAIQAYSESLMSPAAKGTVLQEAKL

As for `CC(C)NC(=O)Nc1ccc2c(c1)C(=O)N([C@H](C)CO)C[C@@H](C)[C@H](CN(C)S(=O)(=O)c1ccc(Cl)cc1)O2`, the concentration at half-maximal activity (AC50) is 250 nM.
